Laboratory results as given in article PMC5696082 (Analytical biochemistry, 2017).

What was measured:
Kidney S9 = test: Substrate hydrolysis by pooled tissue S9, kidney; assay type: biochemical, human
In short: (§1)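 Commercial pooled human tissue S9 fraction added to substrate at 50 µM final in 100 mM sodium phosphate, pH 8.0, 0.1 mg/mL BSA. Fluorescence monitored every 30 s for at least 10 min at 37°C. Specific activity given as the mean of triplicates in one experiment, or mean ± standard deviation of 3 independent experiments run in triplicate.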

hCE1 [1] = target: T1, hCE1 (Homo sapiens, UniProt P23141); test: Specific activity of hCE1 towards substrates; assay type: biochemical
T1 sequence (P23141 18-567): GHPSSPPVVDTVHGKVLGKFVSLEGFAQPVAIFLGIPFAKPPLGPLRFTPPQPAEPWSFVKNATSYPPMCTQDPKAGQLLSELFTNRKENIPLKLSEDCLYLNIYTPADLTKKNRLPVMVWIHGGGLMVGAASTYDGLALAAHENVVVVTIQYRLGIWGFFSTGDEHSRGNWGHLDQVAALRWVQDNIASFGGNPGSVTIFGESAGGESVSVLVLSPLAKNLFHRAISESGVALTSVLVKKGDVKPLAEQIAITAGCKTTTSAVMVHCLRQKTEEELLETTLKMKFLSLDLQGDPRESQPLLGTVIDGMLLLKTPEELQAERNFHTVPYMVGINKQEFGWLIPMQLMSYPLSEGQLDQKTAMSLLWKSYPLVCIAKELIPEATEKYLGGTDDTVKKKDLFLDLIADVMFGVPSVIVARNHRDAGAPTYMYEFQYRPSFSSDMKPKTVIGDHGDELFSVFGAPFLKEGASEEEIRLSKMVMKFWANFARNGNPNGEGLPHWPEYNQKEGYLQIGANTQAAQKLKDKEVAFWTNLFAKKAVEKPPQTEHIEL
In short: (§2)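 Enzymes expressed in baculovirus-infected High Five cells: hCE1 CHAPS-solubilised from the 100,000 g pellet, then DEAE-purified; hCE2/hCE3 crude soluble fraction; FAAH crude insoluble fraction. Substrate added to 50 µM final in 100 mM sodium phosphate pH 8.0, 0.1 mg/mL BSA, 1% DMSO. Fluorescence read every 30 s for ≥10 min at 37°C. Rates corrected for estimated purity: hCE1 25%, hCE2 4%, hCE3 3.5% (3% in footnotes), FAAH 6.9%. Triplicates.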

hCE2 [2] = target: T2, hCE2 (Homo sapiens, UniProt O00748); test: Kinetic properties; assay type: biochemical
T2 sequence (O00748 27-559): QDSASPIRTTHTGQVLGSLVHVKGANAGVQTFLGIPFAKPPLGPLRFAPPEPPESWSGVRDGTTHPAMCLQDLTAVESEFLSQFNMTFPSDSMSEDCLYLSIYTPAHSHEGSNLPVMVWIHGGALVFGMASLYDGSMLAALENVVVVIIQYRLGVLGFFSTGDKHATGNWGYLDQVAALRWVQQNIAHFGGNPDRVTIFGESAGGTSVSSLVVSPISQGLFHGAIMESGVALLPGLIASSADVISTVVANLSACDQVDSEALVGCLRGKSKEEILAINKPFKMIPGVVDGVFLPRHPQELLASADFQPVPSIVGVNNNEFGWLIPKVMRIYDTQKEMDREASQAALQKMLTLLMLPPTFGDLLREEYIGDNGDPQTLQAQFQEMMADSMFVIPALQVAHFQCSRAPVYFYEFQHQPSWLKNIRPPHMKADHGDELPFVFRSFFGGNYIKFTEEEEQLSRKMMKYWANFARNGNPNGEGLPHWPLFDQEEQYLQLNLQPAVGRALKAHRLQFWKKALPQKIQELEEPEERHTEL

Intestine S9 = test: Substrate hydrolysis by pooled tissue S9, intestine; assay type: biochemical, human
In short: as §1

hCE1 [3] = target: T1, hCE1; test: Kinetic properties; assay type: biochemical
Lung S9 = test: Substrate hydrolysis by pooled tissue S9, lung; assay type: biochemical, human
In short: as §1

hCE1 [4] = target: T1, hCE1; test: Limit of detection and quantification for hCE1 using partially purified enzyme; assay type: biochemical; conditions: for LOD for hCE1: S/N > 3; for LOD for hCE1 / LOQ for hCE1: [S] = 50 µM; for LOQ for hCE1: S/N > 9
In short: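 Partially purified recombinant hCE1, without any matrix, diluted into wells with substrate at 50 µM. Assay run in 100 mM sodium phosphate, pH 8, 0.1 mg/mL BSA, 1% DMSO, at 37°C. S/N taken as mean signal of enzyme wells over the SD of […], quadruplicates in one experiment. LOD set as the lowest level with S/N > 3; LOQ as S/N > 9.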

hCE2 [5] = target: T2, hCE2; test: Specific activity of hCE2 towards substrates; assay type: biochemical
In short: as §2

hCE3 = target: T3, hCE3 (Homo sapiens, UniProt Q6UWW8); test: Specific activity of hCE3 towards substrates; assay type: biochemical
T3 sequence (Q6UWW8 27-571): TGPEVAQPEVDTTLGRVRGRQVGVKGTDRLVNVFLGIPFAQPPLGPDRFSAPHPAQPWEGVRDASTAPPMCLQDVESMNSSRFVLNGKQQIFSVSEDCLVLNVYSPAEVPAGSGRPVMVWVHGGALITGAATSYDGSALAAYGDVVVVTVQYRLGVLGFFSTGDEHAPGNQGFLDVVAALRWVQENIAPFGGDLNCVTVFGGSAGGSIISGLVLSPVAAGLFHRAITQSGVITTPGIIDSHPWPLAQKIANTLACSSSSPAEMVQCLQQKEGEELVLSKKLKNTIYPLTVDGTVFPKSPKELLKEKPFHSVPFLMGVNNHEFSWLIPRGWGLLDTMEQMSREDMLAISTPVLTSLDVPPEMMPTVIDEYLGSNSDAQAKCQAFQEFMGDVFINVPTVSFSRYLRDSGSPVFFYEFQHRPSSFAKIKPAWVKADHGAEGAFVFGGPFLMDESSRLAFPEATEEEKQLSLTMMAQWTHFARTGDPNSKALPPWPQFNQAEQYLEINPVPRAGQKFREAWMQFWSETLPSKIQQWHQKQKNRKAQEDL
In short: as §2

[6] = Background hydrolysis of substrates in phosphate buffer; assay type: physicochemical
[7] = Kinetic mode (30 s intervals for 30 minutes)

In the case of `CCCCC(C)CCC(=O)Nc1ccc(OC)nc1C` (stereo not drawn) [4-MOMMP, N-(6-methoxy-2-methylpyridin-3-yl)-4-methyloctanamide], the “Hydrolysis Specific Activity” value (Kidney S9) was less than 0.05 pmol/min/µg, the “Turnover by hCE1, times lower than CMNA” value (hCE1 [1]) was 10 times and the “Preference of hCE1 over the other esterases tested” value (hCE1 [1]; 13 other esterases / serine hydrolases) was no less than 10 fold. For the same compound, the “Hydrolysis Specific Activity” value (hCE1 [1]; Table 6, hCE1) was 370 ± 27 pmol/min/µg, the “KM for hCE2, fold lower than that of hCE1” value (hCE2 [2]) was 3 fold and the “Hydrolysis Specific Activity” value (Intestine S9) was less than 0.05 pmol/min/µg. For the same compound, the “Catalytic efficiency of hCE1, fold lower than that of CMNA” value (hCE1 [3]) was “approximately 16 fold”, the “Vmax with hCE1, fold lower than CMNA” value (hCE1 [3]) was 3 fold and the “Vmax, fold higher with hCE1 than hCE2” value (hCE1 [3]) was 120 fold. The “Hydrolysis Specific Activity” value (Lung S9) was 0.20 ± 0.02 pmol/min/µg, the “Time over which hCE1 hydrolysis remained linear” value (hCE1 [4]) was “at least 24 hours” and the “LOD for hCE1” value (hCE1 [4]; Endpoint mode 1 hour) was 0.06 ng. For the same compound, the “LOQ for hCE1” value (hCE1 [4]; Endpoint mode 1 hour) was 2.0 ng, the “LOD for hCE1” value (hCE1 [4]; Endpoint mode 4 hours) was 0.03 ng and the “LOQ for hCE1” value (hCE1 [4]; Endpoint mode 4 hours) was 0.12 ng. For the same compound, the “LOD for hCE1” value (hCE1 [4]; Endpoint mode 24 hours) was 0.008 ng, the “LOQ for hCE1” value (hCE1 [4]; Endpoint mode 24 hours) was 0.03 ng and the “LOD for hCE1” value (hCE1 [4]; [7]) was 3.9 ng. For the same compound, the “LOQ for hCE1” value (hCE1 [4]; [7]) was 16 ng, the “Limit of quantification for hCE1, fold higher than CMNA” value (hCE1 [4]; kinetic mode, short time (<30 minutes)) was 4 fold and the “Selectivity of hCE1 turnover compared to hCE2” value (hCE2 [5]) was 40- to 50 fold. The “hCE2 Specific activity” value (hCE2 [5]; Table 3, [S] = 50 µM, 37°C, pH 8, estimated 4% purity) was 13 pmol/min/µg, the “Hydrolysis Specific Activity” value (hCE2 [5]; Table 6, hCE2) was 6.4 ± 0.7 pmol/min/µg and the “hCE3 Specific activity” value (hCE3; Table 3, [S] = 50 µM, 37°C, pH 8, estimated 3% purity) was less than 1 pmol/min/µg. The “Hydrolysis Specific Activity” value (hCE3; Table 6, hCE3) was 1.4 ± 0.4 pmol/min/µg, the “Background hydrolysis, fold lower than CMNA” value ([6]; phosphate buffer) was 200 fold and the “Rate of background hydrolysis” value ([6]; phosphate buffer 100 mM, pH 8, 0.1 mg/mL BSA) was 0.1 pmol/min.
